Converted amounts (≈) assume the structure as drawn. The source made the active and inactive calls. The calls are words filed in the database; no cut-off is given here.
Legend:
[1] = test system: Micrococcus luteus; test: Antibacterial activity against Micrococcus luteus ATCC 9341 by agar dilution method; format: functional
[2] = test system: Staphylococcus epidermidis; test: Antibacterial activity against Staphylococcus epidermidis ATCC 12228 by agar dilution method; format: functional
[3] = test system: Staphylococcus aureus; test: Antibacterial activity against Staphylococcus aureus ATCC 29213 by agar dilution method; format: functional
[4] = test system: Bacillus cereus; test: Antibacterial activity against Bacillus cereus ATCC 11778 by agar dilution method; format: functional
[5] = test system: Bacillus subtilis; test: Antibacterial activity against Bacillus subtilis ATCC 6633 by agar dilution method; format: functional
[6] = test system: Micrococcus luteus; test: Antibacterial activity against Micrococcus luteus ATCC 10240 by agar dilution method; format: functional
[7] = test system: Staphylococcus aureus; test: Antibacterial activity against Staphylococcus aureus NCTC 4163 by agar dilution method; format: functional
[8] = test system: Staphylococcus aureus; test: Antibacterial activity against Staphylococcus aureus ATCC 25923 by agar dilution method; format: functional
[9] = test system: Staphylococcus aureus; test: Antibacterial activity against Staphylococcus aureus ATCC 6538 by agar dilution method; format: functional
[10] = (§1) Inhibition of Staphylococcus aureus topoisomerase 4 assessed as inhibition of decatenation of kDNA after 1 hr by agarose gel electrophoresis
Method in brief: (§2)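 kDNA was incubated with 1 unit of topoisomerase IV in decatenation assay buffer with varying compound concentrations at 37 °C for 1 h. Reactions were stopped with 2x STOP buffer plus chloroform/iso-amyl alcohol and run on a 1% agarose gel in TAE for 1.5 h at 80 V, then stained with ethidium bromide. IC50 was the concentration preventing 50% conversion of kDNA to decatenated minicircles, derived from gel densitometry.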

[11] = target: DNA gyrase (Staphylococcus aureus) (UniProt P0A0K8+P20831); test: Inhibition of Staphylococcus aureus gyrase using […] DNA as substrate after 1 hr by agarose gel electrophoresis; format: protein-complex assay; conditions: in the assay text read “relaxed” for “supercoiled”
Method in brief: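 The enzyme was incubated in the manufacturer's supercoiling assay buffer with varying compound concentrations at 37 °C for 1 h. Samples were run on a 1% agarose gel in TAE for 3 h at 50 V, stained with ethidium bromide and viewed under UV.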

[12] = test system: Staphylococcus aureus; test: as §1; method in brief: as §2

Compound	MIC [1]	MIC [2]	MIC [3]	MIC [4]	MIC [5]	MIC [6]	MIC [7]	MIC [8]	MIC [9]	IC50 [10]	inhibition [11]	inhibition [12]
Cc1nnsc1C(=O)NNC(=S)Nc1ccccc1C(F)(F)F	200 µg/mL (≈ 553 µM)	200 µg/mL (≈ 553 µM)	200 µg/mL (≈ 553 µM)	400 µg/mL (≈ 1110 µM)	200 µg/mL (≈ 553 µM)	200 µg/mL (≈ 553 µM)	100 µg/mL (≈ 277 µM)	50 µg/mL (≈ 138 µM)	400 µg/mL (≈ 1110 µM)			
O=C(NNC(=S)Nc1ccccc1Br)c1cc2ccccc2[nH]1	100 µg/mL (≈ 257 µM)	200 µg/mL (≈ 514 µM)	100 µg/mL (≈ 257 µM)	200 µg/mL (≈ 514 µM)	200 µg/mL (≈ 514 µM)	100 µg/mL (≈ 257 µM)	200 µg/mL (≈ 514 µM)	100 µg/mL (≈ 257 µM)	200 µg/mL (≈ 514 µM)			
O=C(NNC(=S)Nc1ccc(F)cc1)c1cc2ccccc2[nH]1	50 µg/mL (≈ 152 µM)	100 µg/mL (≈ 305 µM)	100 µg/mL (≈ 305 µM)	100 µg/mL (≈ 305 µM)	100 µg/mL (≈ 305 µM)	25 µg/mL (≈ 76.1 µM)	100 µg/mL (≈ 305 µM)	100 µg/mL (≈ 305 µM)	100 µg/mL (≈ 305 µM)			
O=C(NNC(=S)Nc1ccccc1F)c1cc2ccccc2[nH]1	100 µg/mL (≈ 305 µM)	200 µg/mL (≈ 609 µM)	200 µg/mL (≈ 609 µM)	200 µg/mL (≈ 609 µM)	100 µg/mL (≈ 305 µM)	100 µg/mL (≈ 305 µM)	200 µg/mL (≈ 609 µM)	100 µg/mL (≈ 305 µM)	200 µg/mL (≈ 609 µM)			
O=C(NNC(=S)Nc1ccc([N+](=O)[O-])cc1)c1cc2ccccc2[nH]1	50 µg/mL (≈ 141 µM)	50 µg/mL (≈ 141 µM)	50 µg/mL (≈ 141 µM)	50 µg/mL (≈ 141 µM)	50 µg/mL (≈ 141 µM)	50 µg/mL (≈ 141 µM)	50 µg/mL (≈ 141 µM)	50 µg/mL (≈ 141 µM)	50 µg/mL (≈ 141 µM)	14 µM		
Cc1nnsc1C(=O)NNC(=S)Nc1ccc(Cl)cc1Cl	100 µg/mL (≈ 276 µM)	100 µg/mL (≈ 276 µM)	100 µg/mL (≈ 276 µM)	100 µg/mL (≈ 276 µM)	100 µg/mL (≈ 276 µM)	100 µg/mL (≈ 276 µM)	100 µg/mL (≈ 276 µM)	100 µg/mL (≈ 276 µM)	100 µg/mL (≈ 276 µM)			
O=C(O)c1cn(C2CC2)c2cc(N3CCNCC3)c(F)cc2c1=O [CIPROFLOXACIN]	4 µg/mL (≈ 12.1 µM)	0.5 µg/mL (≈ 1.51 µM)	0.5 µg/mL (≈ 1.51 µM)	1 µg/mL (≈ 3.02 µM)	< 0.125 µg/mL	2 µg/mL (≈ 6.04 µM)	0.5 µg/mL (≈ 1.51 µM)	0.5 µg/mL (≈ 1.51 µM)	0.5 µg/mL (≈ 1.51 µM)			
Cc1nnsc1C(=O)NNC(=S)Nc1cc(F)ccc1F	100 µg/mL (≈ 304 µM)	400 µg/mL (≈ 1210 µM)	400 µg/mL (≈ 1210 µM)	400 µg/mL (≈ 1210 µM)	200 µg/mL (≈ 607 µM)	200 µg/mL (≈ 607 µM)	400 µg/mL (≈ 1210 µM)	200 µg/mL (≈ 607 µM)	400 µg/mL (≈ 1210 µM)			
O=C(NNC(=S)Nc1ccc(F)cc1F)c1cc2ccccc2[nH]1	100 µg/mL (≈ 289 µM)	100 µg/mL (≈ 289 µM)	200 µg/mL (≈ 577 µM)	100 µg/mL (≈ 289 µM)	100 µg/mL (≈ 289 µM)	25 µg/mL (≈ 72.2 µM)	100 µg/mL (≈ 289 µM)	100 µg/mL (≈ 289 µM)	100 µg/mL (≈ 289 µM)	295 µM		

The next lines start with the values.

MIC [1]	MIC [2]	MIC [3]	MIC [4]	MIC [5]	MIC [6]	MIC [7]	MIC [8]	MIC [9]	IC50 [10]	inhibition [11]	inhibition [12]	Compound
200 µg/mL (≈ 642 µM)	400 µg/mL (≈ 1280 µM)	400 µg/mL (≈ 1280 µM)	400 µg/mL (≈ 1280 µM)	400 µg/mL (≈ 1280 µM)	100 µg/mL (≈ 321 µM)	200 µg/mL (≈ 642 µM)	200 µg/mL (≈ 642 µM)	400 µg/mL (≈ 1280 µM)				Cc1nnsc1C(=O)NNC(=S)Nc1cccc(F)c1
50 µg/mL (≈ 134 µM)	200 µg/mL (≈ 537 µM)	200 µg/mL (≈ 537 µM)	100 µg/mL (≈ 269 µM)	100 µg/mL (≈ 269 µM)	100 µg/mL (≈ 269 µM)	200 µg/mL (≈ 537 µM)	100 µg/mL (≈ 269 µM)	200 µg/mL (≈ 537 µM)	403 µM			Cc1nnsc1C(=O)NNC(=S)Nc1ccc(Br)cc1
100 µg/mL (≈ 296 µM)	100 µg/mL (≈ 296 µM)	200 µg/mL (≈ 591 µM)	100 µg/mL (≈ 296 µM)	100 µg/mL (≈ 296 µM)	50 µg/mL (≈ 148 µM)	100 µg/mL (≈ 296 µM)	100 µg/mL (≈ 296 µM)	100 µg/mL (≈ 296 µM)		inactive	inactive	Cc1nnsc1C(=O)NNC(=S)Nc1ccc([N+](=O)[O-])cc1
100 µg/mL (≈ 321 µM)	200 µg/mL (≈ 642 µM)	400 µg/mL (≈ 1280 µM)	200 µg/mL (≈ 642 µM)	200 µg/mL (≈ 642 µM)	100 µg/mL (≈ 321 µM)	400 µg/mL (≈ 1280 µM)	200 µg/mL (≈ 642 µM)	400 µg/mL (≈ 1280 µM)				Cc1nnsc1C(=O)NNC(=S)Nc1ccc(F)cc1
100 µg/mL (≈ 341 µM)	400 µg/mL (≈ 1360 µM)	400 µg/mL (≈ 1360 µM)	400 µg/mL (≈ 1360 µM)	400 µg/mL (≈ 1360 µM)	200 µg/mL (≈ 682 µM)	400 µg/mL (≈ 1360 µM)	400 µg/mL (≈ 1360 µM)	400 µg/mL (≈ 1360 µM)				Cc1nnsc1C(=O)NNC(=S)Nc1ccccc1
100 µg/mL (≈ 305 µM)	50 µg/mL (≈ 153 µM)	50 µg/mL (≈ 153 µM)	50 µg/mL (≈ 153 µM)	50 µg/mL (≈ 153 µM)	50 µg/mL (≈ 153 µM)	100 µg/mL (≈ 305 µM)	50 µg/mL (≈ 153 µM)	100 µg/mL (≈ 305 µM)				Cc1nnsc1C(=O)NNC(=S)Nc1ccc(Cl)cc1
